Source: ChEMBL document CHEMBL1125554, “Studies on pyridonecarboxylic acids. 1. Synthesis and antibacterial evaluation of 7-substituted-6-halo-4-oxo-4H-[1,3]thiazeto[3,2-a]quinoline-3-carboxylic acids” (J Med Chem, 1992)
Converted amounts (≈) assume the structure as drawn.

Experiments:
Assay type in all cases: functional
[1] = tested on: Escherichia coli; test: In vitro antibacterial activity against Escherichia coli NIH JC-2; details: Escherichia coli; read-out: MIC
Method in brief: (§1)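 MIC (μg/mL) by 2-fold agar dilution on Sensitivity Test agar, following the Japan Society of Chemotherapy MIC Committee method. Inocula were about 10⁶ cfu/mL. Growth was read after 20 h incubation at 37 °C.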

[2] = tested on: Klebsiella pneumoniae; test: In vitro antibacterial activity against Klebsiella pneumoniae K-1966; details: Klebsiella pneumoniae; read-out: MIC; method in brief: as §1
[3] = tested on: Pseudomonas aeruginosa; test: In vitro antibacterial activity against Pseudomonas aeruginosa E-2; details: Pseudomonas aeruginosa; read-out: MIC; method in brief: as §1
[4] = tested on: Shigella flexneri; test: In vitro antibacterial activity against Shigella flexneri 2a EW-10; details: Shigella flexneri; read-out: MIC; method in brief: as §1
[5] = tested on: Serratia marcescens; test: In vitro antibacterial activity against Serratia marcescens IFO 3736; details: Serratia marcescens, IFO 3736; read-out: MIC; method in brief: as §1
[6] = tested on: Staphylococcus aureus; test: In vitro antibacterial activity against Staphylococcus aureus 209P JC-1; details: Staphylococcus aureus; read-out: MIC; method in brief: as §1
[7] = tested on: Micrococcus luteus; test: In vitro antibacterial activity against Micrococcus luteus ATCC 9341; details: Micrococcus luteus, ATCC 9341; read-out: MIC; method in brief: as §1
[8] = species: Mus musculus; test: Compound was evaluated for oral efficacy on systemic infections in mice by Escherichia coli KC-14
Method in brief: (§2)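 Male ddY mice (20 ± 2 g), seven per dose group. Challenge was intraperitoneal, 0.5 mL of bacteria suspended in 5% gastric mucin: E. coli KC-14 at 4.3 × 10⁴ cfu/mL or P. aeruginosa E-2 at 2.88 × 10⁵ cfu/mL. Drug was suspended in 0.5% HPC-SL and given orally 2 h (E. coli) or 1 h (P. aeruginosa) after challenge. ED50 was calculated by Probit from 7-day survival.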

[9] = species: Mus musculus; test: Compound was evaluated for oral Pseudomonas aeruginosa E-2; method in brief: as §2

Cl.O.O=C(O)c1c2n(c3cc(N4CCNCC4)c(F)cc3c1=O)CS2
MIC [1]: 0.1 µg/mL
MIC [2]: 0.05 µg/mL
MIC [3]: 0.78 µg/mL
MIC [4]: 0.025 µg/mL
MIC [5]: 0.1 µg/mL
MIC [6]: 0.05 µg/mL
MIC [7]: 25 µg/mL

C=CCN1CCN(c2cc3c(cc2F)c(=O)c(C(=O)O)c2n3C(C)S2)CC1 (centres undefined)
MIC [1]: 0.05 µg/mL (≈ 0.128 µM)
MIC [2]: 0.05 µg/mL (≈ 0.128 µM)
MIC [3]: 0.78 µg/mL (≈ 2 µM)
MIC [4]: 0.025 µg/mL (≈ 0.0642 µM)
MIC [5]: 0.19 µg/mL (≈ 0.488 µM)
MIC [6]: 0.05 µg/mL (≈ 0.128 µM)
MIC [7]: 1.56 µg/mL (≈ 4.01 µM)

CN1CCN(c2cc3c(cc2Cl)c(=O)c(C(=O)O)c2n3CS2)CC1
MIC [1]: 0.2 µg/mL (≈ 0.547 µM)
MIC [2]: 0.2 µg/mL (≈ 0.547 µM)
MIC [3]: 1.56 µg/mL (≈ 4.26 µM)
MIC [4]: 0.1 µg/mL (≈ 0.273 µM)
MIC [5]: 0.39 µg/mL (≈ 1.07 µM)
MIC [6]: 0.2 µg/mL (≈ 0.547 µM)
MIC [7]: 6.25 µg/mL (≈ 17.1 µM)

O=C(O)c1c2n(c3cc(N4CCNCC4)c(F)cc3c1=O)C(c1ccccc1)S2 (centres undefined)
MIC [1]: 0.025 µg/mL (≈ 0.0608 µM)
MIC [2]: 0.025 µg/mL (≈ 0.0608 µM)
MIC [3]: 0.2 µg/mL (≈ 0.486 µM)
MIC [4]: 0.025 µg/mL (≈ 0.0608 µM)
MIC [5]: 0.05 µg/mL (≈ 0.122 µM)
MIC [6]: 0.2 µg/mL (≈ 0.486 µM)
MIC [7]: 3.13 µg/mL (≈ 7.61 µM)

CCC1Sc2c(C(=O)O)c(=O)c3cc(F)c(N4CCN(C)CC4)cc3n21 (centres undefined)
MIC [5]: 0.78 µg/mL (≈ 2.07 µM)
MIC [6]: 0.2 µg/mL (≈ 0.53 µM)

O=C(O)c1c2n(c3cc(N4CCNCC4)c(F)cc3c1=O)C(c1ccc(F)cc1)S2 (centres undefined)
MIC [1]: 0.025 µg/mL (≈ 0.0582 µM)
MIC [2]: 0.0125 µg/mL (≈ 0.0291 µM)
MIC [3]: 0.39 µg/mL (≈ 0.908 µM)
MIC [4]: 0.025 µg/mL (≈ 0.0582 µM)
MIC [5]: 0.39 µg/mL (≈ 0.908 µM)
MIC [6]: 0.2 µg/mL (≈ 0.466 µM)
MIC [7]: 1.56 µg/mL (≈ 3.63 µM)

CC1Sc2c(C(=O)O)c(=O)c3cc(F)c(N4CCN(CCO)CC4)cc3n21 (centres undefined)
MIC [1]: 0.1 µg/mL (≈ 0.254 µM)
MIC [2]: 0.1 µg/mL (≈ 0.254 µM)
MIC [3]: 1.56 µg/mL (≈ 3.97 µM)
MIC [4]: 0.05 µg/mL (≈ 0.127 µM)
MIC [5]: 0.39 µg/mL (≈ 0.991 µM)
MIC [6]: 0.1 µg/mL (≈ 0.254 µM)
MIC [7]: 0.78 µg/mL (≈ 1.98 µM)

CCOC(=O)c1c2n(c3cc(N4CCN(C)CC4)c(F)cc3c1=O)C(c1ccccc1)S2 (centres undefined)
ED50 [8]: 0.89 mg/kg
ED50 [9]: 18.1 mg/kg

CC1Sc2c(C(=O)O)c(=O)c3cc(Cl)c(N4CCNCC4)cc3n21 (centres undefined)
MIC [1]: 0.05 µg/mL (≈ 0.137 µM)
MIC [2]: 0.025 µg/mL (≈ 0.0683 µM)
MIC [3]: 1.56 µg/mL (≈ 4.26 µM)
MIC [4]: 0.0125 µg/mL (≈ 0.0342 µM)
MIC [5]: 0.1 µg/mL (≈ 0.273 µM)
MIC [6]: 0.1 µg/mL (≈ 0.273 µM)
MIC [7]: 1.56 µg/mL (≈ 4.26 µM)

CN1CCN(c2cc3c(cc2F)c(=O)c(C(=O)O)c2n3C(c3ccc(F)cc3F)S2)CC1 (centres undefined)
MIC [1]: 0.39 µg/mL (≈ 0.845 µM)
MIC [2]: 0.78 µg/mL (≈ 1.69 µM)
MIC [3]: 3.13 µg/mL (≈ 6.78 µM)
MIC [4]: 0.78 µg/mL (≈ 1.69 µM)
MIC [5]: 12.5 µg/mL (≈ 27.1 µM)
MIC [6]: 1.56 µg/mL (≈ 3.38 µM)
MIC [7]: 6.25 µg/mL (≈ 13.5 µM)

CC1Sc2c(C(=O)O)c(=O)c3cc(F)c(N4CCOCC4)cc3n21 (centres undefined)
MIC [1]: 0.1 µg/mL (≈ 0.285 µM)
MIC [2]: 0.1 µg/mL (≈ 0.285 µM)
MIC [3]: 0.39 µg/mL (≈ 1.11 µM)
MIC [4]: 0.1 µg/mL (≈ 0.285 µM)
MIC [5]: 0.39 µg/mL (≈ 1.11 µM)
MIC [6]: 0.1 µg/mL (≈ 0.285 µM)
MIC [7]: 1.56 µg/mL (≈ 4.45 µM)

O=C(O)c1c2n(c3cc(N4CCNCC4)c(F)cc3c1=O)C(c1ccccc1F)S2 (centres undefined)
MIC [1]: 0.39 µg/mL (≈ 0.908 µM)
MIC [2]: 0.78 µg/mL (≈ 1.82 µM)
MIC [3]: 3.13 µg/mL (≈ 7.29 µM)
MIC [4]: 0.78 µg/mL (≈ 1.82 µM)
MIC [5]: 12.5 µg/mL (≈ 29.1 µM)
MIC [6]: 1.56 µg/mL (≈ 3.63 µM)
MIC [7]: 12.5 µg/mL (≈ 29.1 µM)

CCOC(=O)c1c2n(c3cc(N4CCN(CC(C)=O)CC4)c(F)cc3c1=O)C(C)S2 (centres undefined)
ED50 [8]: 0.78 mg/kg
ED50 [9]: 27 mg/kg

CC1Sc2c(C(=O)O)c(=O)c3cc(F)c(-n4ccnc4)cc3n21 (centres undefined)
MIC [1]: 0.2 µg/mL (≈ 0.604 µM)
MIC [2]: 0.1 µg/mL (≈ 0.302 µM)
MIC [3]: 3.13 µg/mL (≈ 9.45 µM)
MIC [4]: 0.1 µg/mL (≈ 0.302 µM)
MIC [5]: 0.78 µg/mL (≈ 2.35 µM)
MIC [6]: 0.39 µg/mL (≈ 1.18 µM)
MIC [7]: 6.25 µg/mL (≈ 18.9 µM)

CC1Sc2c(C(=O)O)c(=O)c3cc(F)c(N4CCN(C)CC4)cc3n21 (centres undefined)
MIC [1]: 0.025 µg/mL (≈ 0.0688 µM)
MIC [2]: 0.025 µg/mL (≈ 0.0688 µM)
ED50 [8]: 0.97 mg/kg
ED50 [9]: 8.84 mg/kg
MIC [3]: 0.39 µg/mL (≈ 1.07 µM)
MIC [4]: 0.0125 µg/mL (≈ 0.0344 µM)
MIC [5]: 0.05 µg/mL (≈ 0.138 µM)
MIC [6]: 0.1 µg/mL (≈ 0.275 µM)
MIC [7]: 1.56 µg/mL (≈ 4.29 µM)

CC1Sc2c(C(=O)O)c(=O)c3cc(Cl)c(N4CCN(C)CC4)cc3n21 (centres undefined)
MIC [1]: 0.1 µg/mL (≈ 0.263 µM)
MIC [2]: 0.025 µg/mL (≈ 0.0658 µM)
MIC [3]: 1.56 µg/mL (≈ 4.11 µM)
MIC [4]: 0.1 µg/mL (≈ 0.263 µM)
MIC [5]: 0.1 µg/mL (≈ 0.263 µM)
MIC [6]: 0.2 µg/mL (≈ 0.526 µM)
MIC [7]: 3.13 µg/mL (≈ 8.24 µM)
